Assay outcomes deposited in PubChem by several laboratories.
MMP13 inh = human MMP13 inhibitors, primary screen, biochemical, FRET peptide cleavage; 65,000 tested, 0.07% active; Collagenase 3 (Homo sapiens), P45452; MMP-13 fTHP FRET cleavage, Mca fluorescence; inhibition, % at 4 µM; AID 570, 2006;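 active = inhibition above the mean of compound-free control plate wells plus 3 SD, cut at about 14% in these data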;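 also: 0% = DMSO wells and 100% = wells with reference MMP-13 inhibitor after basal subtraction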
WNV protease inh = inhibitors of WNV NS2B-NS3 protease, primary screen, biochemical, fluorogenic substrate | Genome polyprotein (West Nile virus), P06935 | fluorogenic substrate Ex360/Em465; active compounds read low | z-score (concentration not given with the values) | 65,000 tested, 0.18% active | AID 577, 2007; in the data active = z-score below about -3
Target sequence (P06935 1371-1501 limits assumed): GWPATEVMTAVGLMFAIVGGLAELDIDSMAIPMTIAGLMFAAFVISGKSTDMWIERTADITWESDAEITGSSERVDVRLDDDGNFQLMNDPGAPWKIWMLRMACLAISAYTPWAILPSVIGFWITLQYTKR
Target sequence (P06935 1502-1679 limits assumed): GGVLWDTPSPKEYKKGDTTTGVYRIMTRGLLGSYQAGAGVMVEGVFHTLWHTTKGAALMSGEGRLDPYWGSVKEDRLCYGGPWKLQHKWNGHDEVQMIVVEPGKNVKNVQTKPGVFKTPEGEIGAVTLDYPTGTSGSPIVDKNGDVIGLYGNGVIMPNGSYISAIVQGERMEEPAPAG
MT1-MMP txn act = MT1-MMP promoter reporter activation – cell-based, luciferase luminescence, primary screen; 86,000 tested, 0.16% active; AID 750, 2007; activation factor at 10 µM; HT1080 MT1-MMP promoter luciferase reporter, overnight; active compounds read high;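 active = activation factor of at least 2 for MT1-MMP transcription at 10 µM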
RORa activator = activators of orphan receptor RORA, primary screen, cell-based, luminescence | CHO-K1 Gal4-RORA LBD luciferase reporter; percent increase over mock-subtracted basal signal | Nuclear receptor ROR-alpha (Homo sapiens), P35398 | activation, % at 10 µM | AID 560, 2006 | 65,000 tested, 1.5% active;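 active = activation above the mean of all tested compounds plus 3 SD, cut at about 49% in these data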;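 also: 0% = DMSO-treated RORA cells and 100% = added signal equal to DMSO minus mock-transfected cells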
SF-1 act = activators of human SF-1, primary screen, cell-based, CHO-K1, Gal4-SF-1 LBD, luciferase luminescence | 65,000 tested, 1.9% active | Steroidogenic factor 1 (Homo sapiens), Q13285 | activation, % at 10 µM | CHO-K1 Gal4-SF-1 LBD luciferase reporter; % increase over DMSO SF-1-specific signal;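 active = activation above the mean activation of all tested compounds plus 3 SD, cut at about 50% in these data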
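material = CHO-K1 cells with Gal4–hSF-1 LBD chimera plus Gal4-driven luciferase | compound = 10 µM single point, 1% DMSO | incubation = 20 h compound exposure at 37 °C after 1 h cell settling | measured by = SteadyLite luciferase luminescence | evaluation = percent activation relative to DMSO median and mock-transfected background | control set = DMSO negative control and −SF1 background wells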
* marks the source's active call; other numbers are inactive results; i = inactive; x = no result shown. An excerpt weighted towards active compounds, which were near 2.3% of everything screened.

SMILES | MMP13 inh | WNV protease inh | MT1-MMP txn act | RORa activator | SF-1 act
CC(=O)N1CC=CC1(C)C(=O)NCc1ccc(C)o1 (stereo unspecified) | x | x | 0.9 | x | x
CCOC(=O)c1cnc(-c2ccccc2)nc1N | 2 | -0.39 | 1 | 48 | 64*
CCC(=O)N1CCc2cc(Br)cc(S(=O)(=O)NCCN3CCOCC3)c21 | 3 | -0.97 | 1 | -25 | -2
C=C(CC1([C@@H](NP(=O)(c2ccccc2)c2ccccc2)[C@H]2C[C@@H]2CCN(C(=O)OCC)S(=O)(=O)c2ccc(C)cc2)CC1)c1ccccc1 | x | x | 1.1 | x | x
CC(C)NC(=O)COc1ccc(Cl)cc1Cl | x | x | 1.2 | x | x
Cc1csc(NC(=O)CSc2nnc(Cn3c(=O)sc4ccccc43)n2-c2ccccc2)n1 | 0 | 0.31 | 1.1 | -5 | 4
CCCCSc1nnc(-c2ccccc2N)c(=O)[nH]1 | 3 | -1 | 1.8 | 58* | 35
Cc1ccc(-n2c(C)cc(/C=c3/sc4nc5ccccc5n4c3=O)c2C)cc1 | x | x | 0.6 | x | x
CSc1ccc(CNc2ccccn2)cc1 | -2 | -0.85 | 1.5 | 61* | 17
CC(C)(C)c1ccc(C(=O)N2CCC(C(=O)NCc3ccncc3)CC2)cc1 | 0 | 1.5 | 1 | 60* | 25
CN(C)S(=O)(=O)c1ccc(NC(=O)c2ccccn2)cc1 | 1 | 0.36 | 1 | 57* | 74*
CCOC(=O)C1CCN(S(=O)(=O)C(F)(F)c2nc3ccccc3s2)CC1 | -1 | -0.4 | 1.4 | 71* | 32
COC(=O)CCC(=O)c1oc2ccc(OC)cc2c1N | x | x | 1.3 | x | x
CCN(CC)S(=O)(=O)c1ccc(NC(=O)c2ccccn2)cc1 | -4 | 0.72 | 1.4 | 49* | 55*
c1ccc(-c2nc3ccccc3s2)nc1 | -8 | -1.3 | 0.8 | 34 | 60*
O=P(N[C@@H](c1ccccc1)[C@@H]1C[C@H]1CCO)(c1ccccc1)c1ccccc1 | x | x | 1.3 | x | x
CC1CCCCC1NC(=O)CN1C(=O)CSc2cc(S(=O)(=O)N3CCCCCC3)ccc21 (stereo unspecified) | x | x | 1.2 | x | x
CCOc1ccc(-n2cc(C(=O)Nc3cccc(C)n3)c3cc(OC)c(OC)cc3c2=O)cc1 | 4 | 0.5 | 1 | -4 | 14
Cc1cc(C)nc(SCc2nnc(SCC(=O)Nc3cc(C(F)(F)F)ccc3Cl)o2)n1 | -1 | 0.47 | 1.1 | -1 | -1
CCOc1ccc(OCC)c(NC(=O)CSc2nc3c(c(=O)n(C)c(=O)n3C)n2C)c1 | -7 | -0.72 | 1.2 | 4 | 6
CS(=O)(=O)c1ccc2nc(NC(=O)C3COc4ccccc4O3)sc2c1 (stereo unspecified) | 4 | 0.59 | 1.4 | 7 | 52*
Cc1ccc(O)c(CNc2ccccn2)c1 | -1 | 1 | 1.6 | 17 | 32
Clc1ccc(-n2ncc3c(NCC4CCCO4)ncnc32)cc1 (stereo unspecified) | -16 | -0.49 | 0.6 | 96* | 122*
COc1ccc(S(=O)(=O)N(C)CC(=O)Nc2cccc(C(C)=O)c2)cc1Cl | x | x | 1.1 | x | x
C/C(N)=C(/C#N)C(=O)CSc1nnc(-c2ccc(OC(F)F)cc2)o1 | 6 | -0.29 | 1.5 | 40 | 63*
SMILES | MMP13 inh | WNV protease inh | MT1-MMP txn act | RORa activator | SF-1 act
O=C(Nc1nnc(C2CCCCC2)s1)c1ccco1 | -3 | -1.1 | 1.3 | 6 | 70*
Cn1cc(C(=O)N2CCN(C(=O)c3ccco3)CC2)c2c3ccccc3n(C)c2c1=O | -37 | -0.49 | 1 | 5 | -6
O=C(COc1ccccc1Cl)NC(=O)NC1CCCC1 | -5 | -0.2 | 1.4 | 20 | 53*
COC(=O)C(C(=O)NCC1CCCO1)C1CCCC1 (stereo unspecified) | x | x | 1 | x | x
C=CCn1cnc2c(c1=O)c1nc3ccccc3nc1n2-c1ccc(Cl)cc1 | -2 | 0.14 | 1.1 | -8 | -14
COc1ccc(-c2nnc(SC(C)C(=O)Nc3cccc(Cl)c3)o2)cc1 (stereo unspecified) | 3 | 1 | 1.8 | 29 | 35
O=C(NCc1ccco1)c1cc(-c2ccc3c(c2)OCO3)on1 | -2 | 1.1 | 1.7 | 51* | 43
CCCNc1ncnc2c1cnn2-c1ccc(OC)cc1 | -27 | 1.1 | 0.8 | -4 | 46
Cc1cnn(-c2ccc3nnc(-c4ccc(Br)cc4)n3n2)c1 | -7 | 1.6 | 1 | -3 | -3
O=C(Nc1nnc(C(F)(F)F)s1)c1cccnc1 | 5 | 0.77 | 1.2 | 66* | 60*
CC(C)c1ccc2oc(-c3ccc(NC(=O)c4ncn[nH]4)cc3)nc2c1 | -16 | -0.8 | 1 | 33 | 66*
O=C(c1ccc2c(c1)OCO2)N1CCc2ccccc2C1 | 0 | 1.3 | 1.8 | 66* | 44
O=C(Nc1nc2c(s1)CCCC2)c1cccnc1 | 6 | -0.34 | 0.9 | 42 | 35
CCSc1nnc(-c2ccc(OC)cc2)o1 | 0 | 0.68 | 1.1 | 90* | 24
Cc1occc1C(=O)Nc1ccc2c(c1)OCO2 | 8 | 0.27 | 1.2 | 18 | 53*
Cn1c(SCC(=O)NCc2ccc3c(c2)OCO3)nc2scc(-c3cccs3)c2c1=O | 2 | 0.18 | 1.1 | -1 | -18
c1ccc(CCCc2nc(-c3ccccn3)no2)cc1 | 1 | -0.39 | 1.1 | 50* | 57*
CCC(CO)Nc1ncnc2c1cnn2-c1ccc(OC)cc1 (stereo unspecified) | -18 | 0.48 | 1 | 61* | 101*
COc1ccc(C(=O)Cn2nnc(-c3ccccc3NC(=O)c3ccco3)n2)cc1 | 3 | -0.24 | 1.1 | 21 | -5
O=C(Nc1ccc2oc(-c3ccccc3Cl)nc2c1)c1ncn[nH]1 | -35 | 1.1 | 0.8 | 62* | 76*
CC(C)N1CC(O)=C(c2nc3ccccc3[nH]2)C1=N | 0 | -0.47 | 1.4 | 50* | 30
c1ccc(Nc2nc(-c3ccccn3)cs2)cc1 | x | x | 1.5 | x | x
CCOC(=O)c1sc(-c2ccc(OC)cc2)cc1N | -30 | -0.84 | 1.5 | 44 | 62*
O=C(Nc1ccc(OC(=O)c2ccco2)cc1)c1ccco1 | 6 | 0.25 | 1.2 | -2 | 3
COCCNc1oc(-c2ccc(C)cc2)nc1C#N | -292 | -0.46 | 1.6 | 48 | 61*
SMILES | MMP13 inh | WNV protease inh | MT1-MMP txn act | RORa activator | SF-1 act
CCc1nnc2c3cnn(-c4ccc(C)c(C)c4)c3ncn12 | 1 | x | x | 57* | 58*
Cc1[nH]nc(N=CC2=C(O)CC(C)(C)CC2=O)c1-c1ccc(Cl)cc1 | -2 | -0.75 | 1.4 | 83* | 31
O=C(Nc1ccc2c(c1)OCCO2)c1ccccc1F | 0 | -0.69 | 0.6 | -30 | 2
Cn1c(SCC(=O)NCCNC(=O)CSc2nnc(C(F)(F)F)n2C)nnc1C(F)(F)F | x | x | 1.1 | x | x
CCCCCCN(C(=O)CCCCCN1C(=O)NC(c2ccc(-c3ccccc3)cc2)C(C(=O)OCc2ccccc2)=C1C)C(C(=O)NCCCC)c1ccc(OCC(=O)O)c(C(=O)O)c1 (stereo unspecified) | x | x | 1.1 | x | x
O=C(CSc1nnc2ccccn12)c1ccc2c(c1)OCCO2 | -4 | -0.91 | 1.4 | 51* | 64*
NCC#CC(CCc1ccccc1)OCc1ccccc1 (stereo unspecified) | x | x | 1.1 | x | x
c1ccc(-c2ccccn2)nc1 | x | 2 | 1.2 | x | x
Cc1ccc2cc3cc(C(=O)N4CCCCC4C)oc3nc2c1 (stereo unspecified) | -6 | -1.3 | 1 | 27 | 65*
O=S(=O)(c1cccc(-c2nnc(SCc3nc4ccccc4s3)o2)c1)N1CCOCC1 | -1 | -0.53 | 1.6 | 41 | 46
